According to ChEMBL document CHEMBL1136766, “Design, synthesis, and biological evaluation of new inhibitors of the endocannabinoid uptake: comparison with effects on fatty acid amidohydrolase” (J Med Chem, 2003):

Key:
[1] = biological target: T1, Fatty-acid amide hydrolase 1 (Rattus norvegicus) (UniProt P97612); test: Maximum Inhibition of fatty acid amide hydrolase (FAAH) was determined using rat brain homogenates at 100 uM
T1 sequence (whole entry): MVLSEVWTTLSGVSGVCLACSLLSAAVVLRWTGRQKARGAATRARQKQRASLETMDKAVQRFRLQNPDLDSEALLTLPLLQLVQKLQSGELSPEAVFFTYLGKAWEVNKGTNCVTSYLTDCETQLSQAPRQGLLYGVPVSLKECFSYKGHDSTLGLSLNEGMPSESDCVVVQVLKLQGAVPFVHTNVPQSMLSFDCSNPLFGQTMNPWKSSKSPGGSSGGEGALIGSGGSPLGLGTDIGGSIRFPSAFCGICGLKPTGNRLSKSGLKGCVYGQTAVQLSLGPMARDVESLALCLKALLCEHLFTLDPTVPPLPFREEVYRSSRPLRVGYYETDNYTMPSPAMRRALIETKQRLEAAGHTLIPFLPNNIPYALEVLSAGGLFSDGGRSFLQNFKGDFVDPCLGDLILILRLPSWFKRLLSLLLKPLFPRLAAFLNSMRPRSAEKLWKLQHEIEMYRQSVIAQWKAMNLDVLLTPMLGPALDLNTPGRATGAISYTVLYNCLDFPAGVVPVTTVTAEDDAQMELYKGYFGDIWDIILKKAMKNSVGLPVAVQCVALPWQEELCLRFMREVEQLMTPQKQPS
Summary of the method: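 Rat brain (minus cerebellum) homogenate in 10 mM Tris-HCl, 1 mM EDTA, pH 7.6, incubated 10 min at 37 °C with test agent or ethanol carrier. Substrate: 2 µM final anandamide with trace [3H]anandamide (ethanolamine label), 1% fatty acid free BSA. Stopped on ice plus chloroform/methanol. Aqueous-phase [3H]ethanolamine counted by scintillation. Inhibition read at 100 µM where IC50 fit failed.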

Homo sapiens [2] = species: Homo sapiens; test: Maximum Inhibition of anandamide transport(ANT) was determined against human lymphoma U937 cell at a dose of 50 uM; type: functional, U-937
Summary of the method: (§1)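 U937 cells (10^6/mL, RPMI 1640) preincubated 10 min at 37 °C with inhibitor, highest concentration tested 50 µM. Then [3H]anandamide 0.45 nM plus cold anandamide (100 nM final) added for 7 min. Stopped by GF/C filtration and washed with Krebs-HEPES; radioactivity counted. Nonspecific uptake measured at 4 °C. IC50 by curve fit; maximum inhibition is the % inhibition at 50 µM.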

Cannabinoid receptor 1 = Cannabinoid receptor 1 (Rattus norvegicus, UniProt P20272); test: Binding affinity against G protein coupled Cannabinoid receptor 1 using [3H]WIN-55212-2 in rat cerebellum membranes; type: cell membranes, Membrane
Summary of the method: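 Rat cerebellum membranes washed in 50 mM Tris-HCl pH 7.4, resuspended at about 2 mg/mL protein. Incubated 90 min at 30 °C with 0.5 nM [3H]WIN55212-2 plus competitor in Tris/EDTA/MgCl2/5 mg/mL BSA buffer. Nonspecific binding defined with 10 µM SR141716A. Bound ligand separated by GF/C filtration and counted by scintillation. IC50 from curve fit, Ki by Cheng-Prusoff. Two to four experiments in triplicate.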

[3] = biological target: Transient receptor potential cation channel subfamily V member 1 (Rattus norvegicus, UniProt O35433); test: Binding affinity against vanilloid receptor 1 (VR1) using [3H]RTX in rat spinal cord membranes; type: cell membranes, Membrane
Summary of the method: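 Rat spinal cord membranes (about 1 mg/mL protein) in HEPES/sucrose buffer pH 7.4 with 0.25 mg/mL BSA. Incubated 60 min at 37 °C with 25 pM [3H]RTX plus competitor; nonspecific binding defined with 1 µM RTX. Stopped on ice, α1-acid glycoprotein added, membranes pelleted and counted. Ki by Cheng-Prusoff. Two to four experiments in triplicate.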

[4] = biological target: T2, Fatty-acid amide hydrolase 1 (Rattus norvegicus, UniProt P97612); test: Inhibition of fatty acid amide hydrolase (FAAH) was determined using rat brain homogenates as the enzyme source and [3H]anandamide as substrate; type: tissue-based
T2 sequence (P97612 whole entry): T1 sequence (whole entry)
Summary of the method: (§2)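 Rat brain homogenate without cerebellum, in 10 mM Tris-HCl/1 mM EDTA pH 7.6, incubated 10 min at 37 °C with compound (ethanol carrier). Substrate: anandamide 2 µM final with trace [3H]anandamide labelled in the ethanolamine, plus BSA. Stopped on ice with chloroform/methanol; [3H]ethanolamine in the aqueous phase counted. Eight concentrations from 0.5 to 100 µM, at least three experiments.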

Cannabinoid receptor 2 = Cannabinoid receptor 2 (Homo sapiens, UniProt P34972); test: Binding affinity against G protein coupled human Cannabinoid receptor 2 using [3H]CP-55940 in HEK293 EBNA transfected cells; type: cell-based
Summary of the method: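 Incubated 90 min at 30 °C with 0.3 nM [3H]CP55940 plus competitor. Filtered and counted by scintillation. IC50 from curve fit, Ki by Cheng-Prusoff. Two to four experiments in triplicate.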

[5] = biological target: T1, Fatty-acid amide hydrolase 1 (Rattus norvegicus); test: Inhibition of fatty acid amide hydrolase (FAAH) in rat brain homogenates; type: tissue-based; summary of the method: as §2
Homo sapiens [6] = species: Homo sapiens; test: Inhibition of [3H]anandamide transport(ANT) in human lymphoma U937 cell; type: functional; details: U-937; summary of the method: as §1
[7] = biological target: T2, Fatty-acid amide hydrolase 1; test: Maximum Inhibition of fatty acid amide hydrolase (FAAH) was determined using rat brain homogenates at concentrations ranging from 0.5 to 100 uM; summary of the method: as §2

Sequence of Cannabinoid receptor 1 (P20272 whole entry): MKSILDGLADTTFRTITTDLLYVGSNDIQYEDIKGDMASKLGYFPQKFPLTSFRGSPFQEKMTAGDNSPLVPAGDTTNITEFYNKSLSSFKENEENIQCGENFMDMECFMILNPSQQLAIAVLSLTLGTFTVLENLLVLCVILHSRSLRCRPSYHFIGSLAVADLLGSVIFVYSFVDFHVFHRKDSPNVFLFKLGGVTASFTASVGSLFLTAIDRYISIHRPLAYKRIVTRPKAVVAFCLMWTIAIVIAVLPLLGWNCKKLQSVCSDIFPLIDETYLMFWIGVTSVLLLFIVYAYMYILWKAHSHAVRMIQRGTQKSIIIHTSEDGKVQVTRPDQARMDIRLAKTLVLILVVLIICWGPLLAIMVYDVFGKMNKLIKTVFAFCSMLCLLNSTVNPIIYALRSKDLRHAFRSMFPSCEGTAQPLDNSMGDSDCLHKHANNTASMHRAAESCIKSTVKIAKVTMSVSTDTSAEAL
Sequence of Transient receptor potential cation channel subfamily V member 1 (O35433 whole entry): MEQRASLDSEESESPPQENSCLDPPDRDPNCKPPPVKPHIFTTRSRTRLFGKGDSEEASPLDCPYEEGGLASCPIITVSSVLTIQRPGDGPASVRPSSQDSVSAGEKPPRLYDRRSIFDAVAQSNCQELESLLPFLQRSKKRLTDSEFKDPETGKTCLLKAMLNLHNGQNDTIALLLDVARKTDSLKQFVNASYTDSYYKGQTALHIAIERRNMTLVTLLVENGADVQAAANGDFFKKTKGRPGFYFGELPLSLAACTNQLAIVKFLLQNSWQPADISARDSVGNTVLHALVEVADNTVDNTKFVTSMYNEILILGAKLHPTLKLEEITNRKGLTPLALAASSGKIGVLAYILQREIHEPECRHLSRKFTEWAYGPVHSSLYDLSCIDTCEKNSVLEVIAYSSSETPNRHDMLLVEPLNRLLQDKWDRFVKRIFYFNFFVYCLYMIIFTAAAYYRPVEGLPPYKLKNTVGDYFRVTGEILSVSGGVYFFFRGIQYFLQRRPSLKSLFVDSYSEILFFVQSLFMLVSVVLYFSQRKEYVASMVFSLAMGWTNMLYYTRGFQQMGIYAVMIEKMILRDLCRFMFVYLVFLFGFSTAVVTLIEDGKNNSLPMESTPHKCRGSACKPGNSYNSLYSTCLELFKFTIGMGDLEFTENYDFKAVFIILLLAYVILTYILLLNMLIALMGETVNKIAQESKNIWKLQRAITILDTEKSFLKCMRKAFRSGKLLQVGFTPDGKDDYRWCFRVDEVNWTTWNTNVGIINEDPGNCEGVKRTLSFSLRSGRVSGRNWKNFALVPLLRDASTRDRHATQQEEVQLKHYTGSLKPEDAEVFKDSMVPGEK
Sequence of Cannabinoid receptor 2 (P34972 whole entry): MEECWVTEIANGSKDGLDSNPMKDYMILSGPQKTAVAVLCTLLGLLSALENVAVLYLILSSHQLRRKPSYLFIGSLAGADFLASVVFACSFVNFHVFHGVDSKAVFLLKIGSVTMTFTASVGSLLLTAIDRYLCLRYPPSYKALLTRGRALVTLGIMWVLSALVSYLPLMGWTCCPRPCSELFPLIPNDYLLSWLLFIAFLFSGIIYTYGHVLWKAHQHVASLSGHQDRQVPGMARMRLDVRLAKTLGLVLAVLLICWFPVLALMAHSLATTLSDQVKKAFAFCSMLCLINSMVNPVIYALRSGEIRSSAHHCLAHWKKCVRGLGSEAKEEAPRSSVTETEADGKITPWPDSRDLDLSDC

Structure (SMILES) | Max inhibition [1] | Max inhibition (Homo sapiens [2]) | Ki (Cannabinoid receptor 1) | Ki [3] | IC50 [4] | Ki (Cannabinoid receptor 2) | Max inhibition [5] | IC50 (Homo sapiens [6]) | IC50 [7]
CCCCC/C=C\C/C=C\C/C=C\C/C=C\CCCC(=O)OC(C)c1ccco1 (centres undefined) | 45% | 70% | > 1 µM | > 5 µM | > 120 µM | > 1 µM | – | – | –
CCCCC/C=C\C/C=C\C/C=C\C/C=C\CCCC(=O)NCC1CCCO1 (centres undefined) | – | >85% | > 5 µM | – | 44 µM | > 5 µM | 47% | – | –
CCCCC/C=C\C/C=C\C/C=C\C/C=C\CCCC(=O)OCC1CCOC1 (centres undefined) | – | >85% | > 5 µM | – | 113 µM | > 10 µM | 100% | – | –
CCCCC/C=C\C/C=C\C/C=C\C/C=C\CCCCNCc1ccoc1 | – | >85% | > 1 µM | > 5 µM | 29 µM | > 1 µM | 57% | – | –
CCCCC/C=C\C/C=C\C/C=C\C/C=C\CCCC(=O)NCCc1ccoc1 | – | >85% | > 1 µM | > 5 µM | – | 0.4 µM | – | 3.3 µM | –
CCCCC/C=C\C/C=C\C/C=C\C/C=C\CCCC(=O)OCc1ccsc1 | – | >85% | > 5 µM | – | 84 µM | > 5 µM | 100% | – | –
CCCCC/C=C\C/C=C\C/C=C\C/C=C\CCCC(=O)NCCc1cccs1 | – | >85% | 3 µM | > 5 µM | 102 µM | > 1 µM | 100% | 19 µM | –
CCCCC/C=C\C/C=C\C/C=C\C/C=C\CCCC(=O)N(Cc1cccs1)Cc1cccs1 | – | >85% | > 1 µM | > 5 µM | – | > 1 µM | – | 16 µM | –
CCCCC/C=C\C/C=C\C/C=C\C/C=C\CCCC(=O)OCc1ccco1 | – | >85% | > 5 µM | – | 53 µM | > 5 µM | 100% | – | –
CCCCC/C=C\C/C=C\C/C=C\C/C=C\CCCC(=O)NCc1cccn1C | – | >85% | – | – | – | – | – | – | –
CCCCC/C=C\C/C=C\C/C=C\C/C=C\CCCC(=O)NCc1ccoc1 | – | >85% | 4.7 µM | – | 30 µM | – | 100% | – | –
CCCCC/C=C\C/C=C\C/C=C\C/C=C\CCCC(=O)Nc1ccc(O)cc1 | – | >85% | – | – | 3.7 µM | – | 100% | – | –
CCCCC/C=C\C/C=C\C/C=C\C/C=C\CCCC(=O)O[C@H](C)c1ccco1 | 19% | 37% | > 1 µM | > 5 µM | > 120 µM | > 5 µM | – | – | –
CCCCC/C=C\C/C=C\C/C=C\C/C=C\CCCC(=O)OCc1ccoc1 | – | >85% | > 5 µM | – | 103 µM | > 5 µM | 100% | – | –
CCCCC/C=C\C/C=C\C/C=C\C/C=C\CCCC(=O)NC(C)c1ccco1 (centres undefined) | – | >85% | > 5 µM | > 5 µM | 36 µM | > 5 µM | 75% | 21 µM | –
CCCCC/C=C\C/C=C\C/C=C\C/C=C\CCCC(=O)NCc1cccs1 | – | >85% | – | – | 112 µM | > 10 µM | 100% | – | –
CCCCC/C=C\C/C=C\C/C=C\C/C=C\CCCC(=O)NC(C)Cc1cccs1 (centres undefined) | – | 66% | > 1 µM | < 5 µM | 15 µM | > 1 µM | 36% | 22 µM | –
CCCCC/C=C\C/C=C\C/C=C\C/C=C\CCCC(=O)OCc1cccs1 | – | – | > 5 µM | – | 12 µM | > 5 µM | 80% | – | –
CCCCC/C=C\C/C=C\C/C=C\C/C=C\CCCC(=O)SCc1ccco1 | – | >85% | > 5 µM | > 5 µM | > 120 µM | > 5 µM | 36% | 9 µM | –
CCCCC/C=C\C/C=C\C/C=C\C/C=C\CCCC(=O)N(C)Cc1ccoc1 | – | >85% | > 1 µM | – | > 120 µM | > 1 µM | – | 111 µM | 24 µM
CCCCC/C=C\C/C=C\C/C=C\C/C=C\CCCC(=O)OCCc1cccs1 | – | >85% | > 1 µM | > 5 µM | 24 µM | > 5 µM | 68% | 12 µM | –
CCCCC/C=C\C/C=C\C/C=C\C/C=C\CCCC(=O)O[C@@H](C)c1ccco1 | 24% | 55% | > 1 µM | > 5 µM | > 120 µM | > 5 µM | – | – | –
CCCCC/C=C\C/C=C\C/C=C\C/C=C\CCCC(=O)NCCc1ccsc1 | – | 60% | > 1 µM | < 5 µM | – | > 1 µM | – | 1.3 µM | –
CCCCC/C=C\C/C=C\C/C=C\C/C=C\CCCC(=O)OCC1CCCO1 (centres undefined) | – | >85% | > 5 µM | – | > 120 µM | > 5 µM | 23% | – | –
CCCCC/C=C\C/C=C\C/C=C\C/C=C\CCCC(=O)NCCc1ccco1 | 38% | >85% | > 5 µM | > 5 µM | > 120 µM | > 1 µM | – | 12.8 µM | –
CCCCC/C=C\C/C=C\C/C=C\C/C=C\CCCC(=O)NCc1ccsc1 | – | >85% | > 1 µM | > 5 µM | 12 µM | > 1 µM | 76% | 5 µM | –
CCCCC/C=C\C/C=C\C/C=C\C/C=C\CCCC(=O)NCc1ccco1 | – | >85% | > 5 µM | – | 34 µM | > 5 µM | 100% | – | –
CCCCC/C=C\C/C=C\C/C=C\C/C=C\CCCC(=O)NC(C)Cc1ccsc1 (centres undefined) | – | 78% | > 1 µM | < 5 µM | > 120 µM | > 1 µM | 37% | 21 µM | –
CCCCC/C=C\C/C=C\C/C=C\C/C=C\CCCC(=O)OCCc1ccsc1 | – | 75% | > 1 µM | > 5 µM | 28 µM | > 5 µM | 100% | 26 µM | –
